Test results taken from PMC7311273 (Nuclear medicine and biology, 2020).
Several values for one entry are separate records, joined by “and”; a condition that tells them apart may be missing. Identical values can stand only once. Entries after “also recorded” stand apart in the source; their conditions may differ.

Key:
[1] = competition with equimolar amounts of ligands with gallium, cited from earlier work
[2] = normal CD-1 IGS male mice, 60 min; cited from earlier work
[3] = tested on: prostate cancer osseous metastases; type: in vivo, human
Summary of the method: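 Tracer given IV to men with prostate cancer and known or suspected bone metastases. 60-min dynamic PET from injection over a known or suspected lesion site, then skull-base to mid-thigh PET/CT at ~90 and 180 min. SUVpeak from 1 cm spheres on lesions, blood pool and normal bone. List-mode data subsampled to emulate lower activities (10 replicates, TOF OSEM, 4-mm voxels). Lesion SNR = Lmax/Lmax SD, decay-corrected.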

[4] = Normal organ dosimetry from whole body PET and urine collection, OLINDA/EXM; type: in vivo, human
Summary of the method: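 Eight men received up to ~232 MBq IV. Six top-of-skull to mid-thigh PET scans (10 beds × 90 s) started ~1, 20, 40, 60, 120 and 150 min. Two low-dose CTs gave attenuation correction. Urine from voids after scans 4 and 6 was gamma-counted. Organ activities came from PET images; cortical bone from femur shaft density × 2130 cm3. Time-activity curves fitted mono/bi-exponentially or by Riemann sum.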

[5] = Subject tolerability to radiotracer administration; type: in vivo, human
[6] = 8 male humans, Standard Adult Male phantom
[7] = injected activity of 166.5 MBq (4.5 mCi)

## O=C(O)CN(CCN(CC(=O)O)Cc1ccccc1O)Cc1ccccc1O [HBED, N, N’-bis(2-hydroxybenzyl)ethylenediamine-N,N’-diacetic acid]
[1]; versus DOTA
  out complexes DOTA by: 99%
[1]; versus NOTA
  out complexes NOTA by: 43%

## O=C(O)CN1CCN(CC(=O)O)CCN(CC(=O)NC(P(=O)(O)O)P(=O)(O)O)CCN(CC(=O)O)CC1.[68Ga] [[^68Ga]Ga-BPAMD, reference compound]
[2]
  bone uptake (retention): 9.2 % injected activity/g

## [^68Ga]Ga-3-(3-(((carboxymethyl)(2-((carboxymethyl)(5-(3-((diphosphonomethyl)amino)-3-oxopropyl)-2-hydroxybenzyl)amino)ethyl)amino)methyl)-4-hydroxyphenyl)propanoic acid [[^68Ga]Ga-P15-041]
[2]
  bone uptake (retention): 23.5 % injected activity/g
[3]; PET/CT, patients with prostate cancer bone metastases
  uptake in bone lesions: accumulated in known bone lesions; also recorded: lesion uptake consistently above background
[3]; dynamic cohort, n=4, compared to sites of osseous metastasis
  activity concentrations in blood and normal bone: low compared to sites of osseous metastasis
[3]; human PET
  clearance from blood and soft tissue: cleared rapidly from blood and soft tissue
[4]; [6]
  Effective dose equivalent, Mean: 2.31E-02 mSv/MBq
  Effective dose, Mean: 0.0173 ± 0.0036 mSv/MBq and 1.73E-02 mSv/MBq
  absorbed dose estimate, Adrenals, Mean: 1.02E-02 mSv/MBq
  absorbed dose estimate, Brain, Mean: 3.57E-03 mSv/MBq
  absorbed dose estimate, Breasts, Mean: 8.07E-03 mSv/MBq
  absorbed dose estimate, Gallbladder wall, Mean: 1.03E-02 mSv/MBq
  absorbed dose estimate, Heart Wall, Mean: 1.98E-02 mSv/MBq
  absorbed dose estimate, Kidneys, Mean: 4.93E-02 mSv/MBq
  absorbed dose estimate, Liver, Mean: 8.16E-03 mSv/MBq
  absorbed dose estimate, Lower large intestine wall, Mean: 1.29E-02 mSv/MBq
  absorbed dose estimate, Lungs, Mean: 1.73E-02 mSv/MBq
  absorbed dose estimate, Muscle, Mean: 9.19E-03 mSv/MBq
  absorbed dose estimate, Osteogenic cells, Mean: 2.63E-02 mSv/MBq
  absorbed dose estimate, Ovaries, Mean: 1.16E-02 mSv/MBq
  absorbed dose estimate, Pancreas, Mean: 1.03E-02 mSv/MBq
  absorbed dose estimate, Red Marrow, Mean: 8.04E-03 mSv/MBq
  absorbed dose estimate, Skin, Mean: 7.85E-03 mSv/MBq
  absorbed dose estimate, Small intestine, Mean: 2.41E-02 mSv/MBq
  absorbed dose estimate, Spleen, Mean: 1.17E-02 mSv/MBq
  absorbed dose estimate, Stomach wall, Mean: 9.77E-03 mSv/MBq
  absorbed dose estimate, Testes, Mean: 9.57E-03 mSv/MBq
  absorbed dose estimate, Thymus, Mean: 9.26E-03 mSv/MBq
  absorbed dose estimate, Thyroid, Mean: 8.92E-03 mSv/MBq
  absorbed dose estimate, Total Body, Mean: 1.07E-02 mSv/MBq
  absorbed dose estimate, Upper large intestine wall, Mean: 1.97E-02 mSv/MBq
  absorbed dose estimate, Uterus, Mean: 1.33E-02 mSv/MBq
[4]; 8 male humans, Standard Adult Male phantom, highest individual organ dose
  absorbed dose estimate, Urinary bladder wall, Mean: 0.135 mSv/MBq and 1.35E-01 mSv/MBq
[4]; [7]
  absorbed dose to the kidneys: 8.2 mSv
  absorbed dose to the urinary bladder wall: 22.5 mSv
  effective dose: 2.9 mSv
[5]; 13 subjects
  changes in vital signs before and after injection: No clinically significant changes
[5]; administered to 13 subjects (12 completed protocol)
  tolerability / adverse events: well-tolerated with no reports of serious adverse events
